Results published in publication PMC8427789 (ACS Omega, 2021).

Experiments:
PTP-1B = molecular target: T1, PTP-1B (Homo sapiens, UniProt P18031); test: PTP-1B kinetic studies; assay type: biochemical
T1 sequence (P18031 1-435): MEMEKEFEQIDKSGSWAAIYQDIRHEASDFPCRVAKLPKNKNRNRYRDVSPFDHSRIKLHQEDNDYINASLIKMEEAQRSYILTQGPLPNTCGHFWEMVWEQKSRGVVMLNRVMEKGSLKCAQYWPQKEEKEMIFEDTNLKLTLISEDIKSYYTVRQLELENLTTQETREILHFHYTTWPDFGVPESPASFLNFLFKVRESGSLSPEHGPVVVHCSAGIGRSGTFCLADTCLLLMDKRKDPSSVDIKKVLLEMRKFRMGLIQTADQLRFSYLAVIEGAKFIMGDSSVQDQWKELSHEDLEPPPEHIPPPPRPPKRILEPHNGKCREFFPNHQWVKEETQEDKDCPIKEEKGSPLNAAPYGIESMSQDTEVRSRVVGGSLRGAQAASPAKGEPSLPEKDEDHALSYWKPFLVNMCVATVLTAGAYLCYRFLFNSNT
Procedure, shortened: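 Recombinant human PTP-1B in 100 mM tris buffer, pH 6.8. Test compound at 0.03, 0.07 and 0.1 mM, dissolved in DMSO or buffer, preincubated 5 min with enzyme (solution at 1.56 mg/mL). Then p-NPP added at 0.6–3 mM for 20 min at room temperature, absorbance read at 415 nm. Lineweaver–Burk double-reciprocal plots made; Vmax, Km and Ki from nonlinear regression fit.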

[1] = molecular target: T2, recombinant human protein tyrosine phosphatase 1B (PTP-1B) (Homo sapiens, UniProt P18031); test: PTP-1B activity assay; assay type: biochemical
T2 sequence (P18031 1-435): T1 sequence (P18031 1-435)

[2] = molecular target: yeast α-glucosidase (yeast AG) (Saccharomyces cerevisiae, UniProt P53051); test: biochemical
Chain of yeast α-glucosidase (yeast AG) (P53051 2-589): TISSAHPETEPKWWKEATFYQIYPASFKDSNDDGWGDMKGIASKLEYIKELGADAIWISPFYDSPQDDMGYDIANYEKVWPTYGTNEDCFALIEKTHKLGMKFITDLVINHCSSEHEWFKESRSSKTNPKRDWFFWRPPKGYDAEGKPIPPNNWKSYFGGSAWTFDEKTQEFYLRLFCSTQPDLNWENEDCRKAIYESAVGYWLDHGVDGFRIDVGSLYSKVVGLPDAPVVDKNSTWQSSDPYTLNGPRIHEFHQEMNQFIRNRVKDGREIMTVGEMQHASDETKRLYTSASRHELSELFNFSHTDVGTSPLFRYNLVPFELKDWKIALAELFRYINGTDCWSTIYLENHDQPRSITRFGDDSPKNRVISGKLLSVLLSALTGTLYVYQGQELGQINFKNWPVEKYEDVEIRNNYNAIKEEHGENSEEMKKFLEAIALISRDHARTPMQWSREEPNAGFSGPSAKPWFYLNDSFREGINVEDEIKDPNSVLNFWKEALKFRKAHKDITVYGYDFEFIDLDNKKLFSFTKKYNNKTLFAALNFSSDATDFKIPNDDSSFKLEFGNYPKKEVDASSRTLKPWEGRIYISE

Ki (PTP-1B) [µM] | type of inhibition of PTP-1B (PTP-1B; Lineweaver–Burk plot) | Vmax (PTP-1B; PTP-1B, p-NPP) [mM/min] | IC50 [1] [µM] | IC50 [2] [µM] | SMILES
27.5 | noncompetitive | 1.308 | 81 ± 4 | – | COC(=O)c1c(O)ccc2oc3cc(CO)cc(O)c3c(=O)c12 [Compound 3, sydowinin B]
– | – | – | – | 403 ± 10 | C[C@H]1O[C@H](O[C@H]2[C@H](O)[C@@H](O)[C@@H](O[C@H]3[C@H](O)[C@@H](O)C(O)O[C@@H]3CO)O[C@@H]2CO)[C@H](O)[C@@H](O)[C@@H]1N[C@H]1C=C(CO)[C@@H](O)[C@H](O)[C@H]1O (some centres unmarked) [acarbose]
